Laboratory results published in ChEMBL document CHEMBL2016577, “Preparation, antibacterial evaluation and preliminary structure-activity relationship (SAR) study of benzothiazol- and benzoxazol-2-amine derivatives” (Bioorg Med Chem Lett, 2012).
≈ marks a conversion by molar mass, not a printed value.

Assays:
Staphylococcus aureus [1] = test: Antibacterial activity against Staphylococcus aureus ATCC 25923 after 16 hrs by broth microdilution method; assay type: functional; details: ATCC 25923, 16 h
Enterococcus faecalis [2] = test: Antibacterial activity against Enterococcus faecalis ATCC 29212 after 16 hrs by broth microdilution method; assay type: functional; details: ATCC 29212, 16 h
Escherichia coli [3] = test: Antibacterial activity against Escherichia coli ATCC 29425 after 16 hrs by broth microdilution method; assay type: functional; details: ATCC 29425, 16 h
Staphylococcus aureus [4] = test: Antibacterial activity against methicillin-susceptible Staphylococcus aureus after 16 hrs by broth microdilution method; assay type: functional
In short: (§1)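 Clinical isolates, including strains resistant to common antimicrobials, tested by the standard broth dilution method. The read-out is the minimum inhibitory concentration in μg/mL. Each value is representative of three independent determinations.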

Staphylococcus aureus [5] = test: Antibacterial activity against methicillin-resistant Staphylococcus aureus after 16 hrs by broth microdilution method; assay type: functional; in short: as §1
Streptococcus pneumoniae [6] = test: Antibacterial activity against penicillin-susceptible Streptococcus pneumoniae after 16 hrs by broth microdilution method; assay type: functional
Streptococcus pneumoniae [7] = test: Antibacterial activity against penicillin-resistant Streptococcus pneumoniae after 16 hrs by broth microdilution method; assay type: functional; in short: as §1
Enterococcus faecalis [8] = test: Antibacterial activity against vancomycin-susceptible Enterococcus faecalis after 16 hrs by broth microdilution method; assay type: functional
Enterococcus faecalis [9] = test: Antibacterial activity against vancomycin-resistant Enterococcus faecalis after 16 hrs by broth microdilution method; assay type: functional; in short: as §1
Enterococcus faecium [10] = test: Antibacterial activity against vancomycin-susceptible Enterococcus faecium after 16 hrs by broth microdilution method; assay type: functional; in short: as §1
Enterococcus faecium [11] = test: Antibacterial activity against vancomycin-resistant Enterococcus faecium after 16 hrs by broth microdilution method; assay type: functional; in short: as §1
Escherichia coli [12] = test: Antibacterial activity against Escherichia coli clinical isolate after 16 hrs by 2-fold microdilution method; assay type: functional
HEK293 = test: Cytotoxicity against human HEK293 cells after 48 hrs by MTT assay; assay type: cell-based; details: HEK293, 48 h
In short: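 Standard MTT assay in Human Embryonic Kidney 293 cells, with 64 μg/mL as the top concentration tested. IC50 came from three independent experiments.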

[13] = Cytotoxicity against human HEK293 cells at 64 ug/ml after 48 hrs by MTT assay; assay type: cell-based; details: read-out: INH
In short: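 HEK293 cells were exposed to compound at 64 μg/mL and assessed by standard MTT. Inhibitory rate was recorded across three independent experiments.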

Albumin = Albumin (Bos taurus, UniProt P02769); test: Binding affinity to bovine serum albumin BY HPLC analysis; assay type: ADME; details: cattle, isolated protein
In short: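 Compound was incubated with BSA standard solution and the bound fraction separated by centrifugal ultrafiltration. Free compound was quantified by HPLC. Binding degree = (Cb–Ca)/Cb, where Cb and Ca are the compound concentrations before and after interaction with BSA.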

Sequence of Albumin (P02769 whole entry): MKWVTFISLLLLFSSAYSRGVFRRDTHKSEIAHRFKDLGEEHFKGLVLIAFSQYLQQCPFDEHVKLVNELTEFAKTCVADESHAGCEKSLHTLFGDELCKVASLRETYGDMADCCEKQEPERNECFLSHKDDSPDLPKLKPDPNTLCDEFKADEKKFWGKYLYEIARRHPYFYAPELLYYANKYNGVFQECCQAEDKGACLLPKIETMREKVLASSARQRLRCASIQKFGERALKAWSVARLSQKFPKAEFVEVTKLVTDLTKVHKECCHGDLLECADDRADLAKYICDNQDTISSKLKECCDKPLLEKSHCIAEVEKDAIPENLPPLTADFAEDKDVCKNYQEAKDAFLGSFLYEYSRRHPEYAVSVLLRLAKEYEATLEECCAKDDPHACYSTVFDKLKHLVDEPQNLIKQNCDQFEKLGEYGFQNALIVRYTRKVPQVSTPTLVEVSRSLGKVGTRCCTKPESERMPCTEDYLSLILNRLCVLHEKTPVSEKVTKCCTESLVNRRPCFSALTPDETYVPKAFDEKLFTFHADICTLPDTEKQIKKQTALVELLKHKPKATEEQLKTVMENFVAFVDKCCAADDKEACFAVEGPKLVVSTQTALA

| SMILES | MIC (Staphylococcus aureus [1]) | MIC (Enterococcus faecalis [2]) | MIC (Escherichia coli [3]) | other results |
| --- | --- | --- | --- | --- |
| c1ccc(CNCCNc2nc3ccccc3o2)cc1 | > 64 µg/mL | > 64 µg/mL | > 64 µg/mL | – |
| c1ccc(CNCCCNc2nc3ccccc3o2)cc1 | > 64 µg/mL | > 64 µg/mL | > 64 µg/mL | – |
| Clc1ccc(CNCCNc2nc3ccccc3o2)cc1 | 8 µg/mL (≈ 26.5 µM) | 32 µg/mL (≈ 106 µM) | > 64 µg/mL | – |
| Clc1ccc(CNCCCNc2nc3ccccc3o2)cc1 | 16 µg/mL (≈ 50.7 µM) | 16 µg/mL (≈ 50.7 µM) | > 64 µg/mL | – |
| Brc1cccc(CNCCNc2nc3ccccc3o2)c1 | 8 µg/mL (≈ 23.1 µM) | 64 µg/mL (≈ 185 µM) | > 64 µg/mL | – |
| Brc1cccc(CNCCCNc2nc3ccccc3o2)c1 | 16 µg/mL (≈ 44.4 µM) | 8 µg/mL (≈ 22.2 µM) | 32 µg/mL (≈ 88.8 µM) | – |
| Oc1ccc(CNCCNc2nc3ccccc3o2)cc1 | 32 µg/mL (≈ 113 µM) | 32 µg/mL (≈ 113 µM) | > 64 µg/mL | – |
| Oc1ccc(CNCCCNc2nc3ccccc3o2)cc1 | 32 µg/mL (≈ 108 µM) | 32 µg/mL (≈ 108 µM) | > 64 µg/mL | – |
| COc1ccc(CNCCNc2nc3ccccc3o2)cc1 | 64 µg/mL (≈ 215 µM) | 64 µg/mL (≈ 215 µM) | > 64 µg/mL | – |
| COc1ccc(CNCCCNc2nc3ccccc3o2)cc1 | 32 µg/mL (≈ 103 µM) | 32 µg/mL (≈ 103 µM) | > 64 µg/mL | – |
| Clc1ccc(CNCCNc2nc3ccccc3o2)cc1Cl | 16 µg/mL (≈ 47.6 µM) | 8 µg/mL (≈ 23.8 µM) | > 64 µg/mL | – |
| Clc1ccc(CNCCCNc2nc3ccccc3o2)cc1Cl | 16 µg/mL (≈ 45.7 µM) | 2 µg/mL (≈ 5.71 µM) | 32 µg/mL (≈ 91.4 µM) | – |
| Clc1ccc(CNCCNc2nc3ccccc3o2)c(Cl)c1 | 8 µg/mL (≈ 23.8 µM) | 8 µg/mL (≈ 23.8 µM) | > 64 µg/mL | – |
| Clc1ccc(CNCCCNc2nc3ccccc3o2)c(Cl)c1 | 8 µg/mL (≈ 22.8 µM) | 4 µg/mL (≈ 11.4 µM) | > 64 µg/mL | – |
| COc1ccc2nc(NCCCNCc3ccc(Cl)c(Cl)c3)oc2c1 | 8 µg/mL (≈ 21 µM) | 16 µg/mL (≈ 42.1 µM) | 32 µg/mL (≈ 84.1 µM) | – |
| Clc1ccc2nc(NCCCNCc3ccc(Cl)c(Cl)c3)oc2c1 | 2 µg/mL (≈ 5.2 µM) | 4 µg/mL (≈ 10.4 µM) | 32 µg/mL (≈ 83.2 µM) | – |
| Clc1ccc2oc(NCCCNCc3ccc(Cl)c(Cl)c3)nc2c1 | 2 µg/mL (≈ 5.2 µM) | 4 µg/mL (≈ 10.4 µM) | 32 µg/mL (≈ 83.2 µM) | – |
| Fc1ccc2nc(NCCCNCc3ccc(Cl)c(Cl)c3)oc2c1 | 1 µg/mL (≈ 2.72 µM) | 4 µg/mL (≈ 10.9 µM) | 32 µg/mL (≈ 86.9 µM) | – |
| Fc1ccc2oc(NCCCNCc3ccc(Cl)c(Cl)c3)nc2c1 | 1 µg/mL (≈ 2.72 µM) | 4 µg/mL (≈ 10.9 µM) | 32 µg/mL (≈ 86.9 µM) | – |
| Fc1cc2nc(NCCCNCc3ccc(Cl)c(Cl)c3)oc2cc1F | 1 µg/mL (≈ 2.59 µM) | 2 µg/mL (≈ 5.18 µM) | 32 µg/mL (≈ 82.9 µM) | – |
| Cl.O=c1cc(NCCCNCc2ccc(Cl)c(Cl)c2)[nH]c2ccccc12 | 4 µg/mL | 0.5 µg/mL | > 64 µg/mL | MIC (Staphylococcus aureus [4]): 2 µg/mL; MIC (Staphylococcus aureus [5]): 2 µg/mL; MIC (Streptococcus pneumoniae [6]): 4 µg/mL; MIC (Streptococcus pneumoniae [7]): 8 µg/mL; MIC (Enterococcus faecalis [8]): 1 µg/mL; MIC (Enterococcus faecalis [9]): 2 µg/mL; MIC (Enterococcus faecium [10]): 1 µg/mL; MIC (Enterococcus faecium [11]): 1 µg/mL; MIC (Escherichia coli [12]): > 64 µg/mL; IC50 (HEK293): > 64 µg/mL; cytotoxicity at 48 h, 64 ug/ml [13]: 15% |
| c1ccc(CNCCNc2nc3ccccc3s2)cc1 | > 64 µg/mL | > 64 µg/mL | > 64 µg/mL | – |

| SMILES | MIC (Staphylococcus aureus [1]) | MIC (Enterococcus faecalis [2]) | MIC (Escherichia coli [3]) | other results |
| --- | --- | --- | --- | --- |
| c1ccc(CNCCCNc2nc3ccccc3s2)cc1 | > 64 µg/mL | > 64 µg/mL | > 64 µg/mL | – |
| Clc1ccc(CNCCNc2nc3ccccc3s2)cc1 | 8 µg/mL (≈ 25.2 µM) | 32 µg/mL (≈ 101 µM) | > 64 µg/mL | – |
| Clc1ccc(CNCCCNc2nc3ccccc3s2)cc1 | 16 µg/mL (≈ 48.2 µM) | 8 µg/mL (≈ 24.1 µM) | > 64 µg/mL | – |
| Brc1cccc(CNCCNc2nc3ccccc3s2)c1 | 8 µg/mL (≈ 22.1 µM) | 64 µg/mL (≈ 177 µM) | 64 µg/mL (≈ 177 µM) | – |
| Brc1cccc(CNCCCNc2nc3ccccc3s2)c1 | 16 µg/mL (≈ 42.5 µM) | 8 µg/mL (≈ 21.3 µM) | 32 µg/mL (≈ 85 µM) | – |
| Oc1ccc(CNCCNc2nc3ccccc3s2)cc1 | 16 µg/mL (≈ 53.4 µM) | 32 µg/mL (≈ 107 µM) | > 64 µg/mL | – |
| Oc1ccc(CNCCCNc2nc3ccccc3s2)cc1 | 16 µg/mL (≈ 51 µM) | 32 µg/mL (≈ 102 µM) | > 64 µg/mL | – |
| COc1ccc(CNCCNc2nc3ccccc3s2)cc1 | 32 µg/mL (≈ 102 µM) | 32 µg/mL (≈ 102 µM) | > 64 µg/mL | – |
| COc1ccc(CNCCCNc2nc3ccccc3s2)cc1 | 64 µg/mL (≈ 195 µM) | 64 µg/mL (≈ 195 µM) | > 64 µg/mL | – |
| Clc1ccc(CNCCNc2nc3ccccc3s2)cc1Cl | 32 µg/mL (≈ 90.8 µM) | 64 µg/mL (≈ 182 µM) | > 64 µg/mL | – |
| Clc1ccc(CNCCCNc2nc3ccccc3s2)cc1Cl | 4 µg/mL (≈ 10.9 µM) | 16 µg/mL (≈ 43.7 µM) | 32 µg/mL (≈ 87.4 µM) | – |
| Clc1ccc(CNCCNc2nc3ccccc3s2)c(Cl)c1 | 2 µg/mL (≈ 5.68 µM) | 8 µg/mL (≈ 22.7 µM) | 32 µg/mL (≈ 90.8 µM) | – |
| Clc1ccc(CNCCCNc2nc3ccccc3s2)c(Cl)c1 | 8 µg/mL (≈ 21.8 µM) | 8 µg/mL (≈ 21.8 µM) | > 64 µg/mL | – |
| COc1ccc2nc(NCCCNCc3ccc(Cl)c(Cl)c3)sc2c1 | 4 µg/mL (≈ 10.1 µM) | 4 µg/mL (≈ 10.1 µM) | > 64 µg/mL | – |
| Clc1ccc2nc(NCCCNCc3ccc(Cl)c(Cl)c3)sc2c1 | 4 µg/mL (≈ 9.98 µM) | 2 µg/mL (≈ 4.99 µM) | 32 µg/mL (≈ 79.8 µM) | – |
| Clc1ccc2sc(NCCCNCc3ccc(Cl)c(Cl)c3)nc2c1 | 2 µg/mL (≈ 4.99 µM) | 2 µg/mL (≈ 4.99 µM) | 32 µg/mL (≈ 79.8 µM) | – |
| Fc1ccc2nc(NCCCNCc3ccc(Cl)c(Cl)c3)sc2c1 | 1 µg/mL (≈ 2.6 µM) | 2 µg/mL (≈ 5.2 µM) | 32 µg/mL (≈ 83.3 µM) | – |
| Fc1ccc2sc(NCCCNCc3ccc(Cl)c(Cl)c3)nc2c1 | 1 µg/mL (≈ 2.6 µM) | 2 µg/mL (≈ 5.2 µM) | 32 µg/mL (≈ 83.3 µM) | – |
| Fc1cc2nc(NCCCNCc3ccc(Cl)c(Cl)c3)sc2cc1F | 0.5 µg/mL (≈ 1.24 µM) | 1 µg/mL (≈ 2.49 µM) | 32 µg/mL (≈ 79.5 µM) | MIC (Staphylococcus aureus [4]): 0.5 µg/mL (≈ 1.24 µM); MIC (Staphylococcus aureus [5]): 1 µg/mL (≈ 2.49 µM); MIC (Streptococcus pneumoniae [6]): 4 µg/mL (≈ 9.94 µM); MIC (Streptococcus pneumoniae [7]): 4 µg/mL (≈ 9.94 µM); MIC (Enterococcus faecalis [8]): 1 µg/mL (≈ 2.49 µM); MIC (Enterococcus faecalis [9]): 1 µg/mL (≈ 2.49 µM); MIC (Enterococcus faecium [10]): 2 µg/mL (≈ 4.97 µM); MIC (Enterococcus faecium [11]): 2 µg/mL (≈ 4.97 µM); MIC (Escherichia coli [12]): > 64 µg/mL; IC50 (HEK293): > 64 µg/mL; Activity (Albumin): 1.4%; cytotoxicity at 48 h, 64 ug/ml [13]: 15% |
| CC1(C)S[C@@H]2[C@H](NC(=O)[C@H](N)c3ccccc3)C(=O)N2[C@H]1C(=O)O [AMPICILLIN] | – | – | – | MIC (Staphylococcus aureus [4]): 0.0625 µg/mL (≈ 0.179 µM); MIC (Staphylococcus aureus [5]): > 64 µg/mL; MIC (Streptococcus pneumoniae [6]): 0.125 µg/mL (≈ 0.358 µM); MIC (Streptococcus pneumoniae [7]): > 64 µg/mL; MIC (Enterococcus faecalis [8]): 0.125 µg/mL (≈ 0.358 µM); MIC (Enterococcus faecalis [9]): > 64 µg/mL; MIC (Enterococcus faecium [10]): 0.25 µg/mL (≈ 0.715 µM); MIC (Enterococcus faecium [11]): > 64 µg/mL; MIC (Escherichia coli [12]): 0.25 µg/mL (≈ 0.715 µM) |
| CO/N=C(\C(=O)N[C@@H]1C(=O)N2C(C(=O)O)=C(COC(C)=O)CS[C@H]12)c1csc(N)n1 [CEFOTAXIME] | – | – | – | MIC (Staphylococcus aureus [4]): 1 µg/mL (≈ 2.2 µM); MIC (Staphylococcus aureus [5]): > 64 µg/mL; MIC (Streptococcus pneumoniae [6]): 1 µg/mL (≈ 2.2 µM); MIC (Streptococcus pneumoniae [7]): 64 µg/mL (≈ 141 µM); MIC (Enterococcus faecalis [8]): 1 µg/mL (≈ 2.2 µM); MIC (Enterococcus faecalis [9]): > 64 µg/mL; MIC (Enterococcus faecium [10]): 1 µg/mL (≈ 2.2 µM); MIC (Enterococcus faecium [11]): > 64 µg/mL; MIC (Escherichia coli [12]): 0.25 µg/mL (≈ 0.549 µM) |
